Results on 18 compounds are retold here after ChEMBL document CHEMBL1134416, “Statistical molecular design, parallel synthesis, and biological evaluation of a library of thrombin inhibitors” (J Med Chem, 2001).

The nature of data set [1]: Estimation of membrane permeability by migration behavior in micellar media. The class given is ADME. The procedure, abridged:
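Capillary electrophoresis in MEKC mode on untreated fused-silica capillaries (50 µm i.d., 26.5 cm effective length), 300 V/cm, capillary at 37.0 ± 0.1 °C for log k′. Micellar electrolyte: 100 mM sodium cholate in sodium phosphate buffer pH 7.4, I = 0.05. Rinses with 0.1 M NaOH, water, then electrolyte before each run. Hydrodynamic injection at 20 mbar for 5 s. Read-out: log k′.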

Data set [2] is described as follows: Estimation of membrane permeability. The format is ADME.
The target of data set [3] is T1, Serine protease 1 (Bos taurus, UniProt P00760).
T1 sequence (P00760 whole entry): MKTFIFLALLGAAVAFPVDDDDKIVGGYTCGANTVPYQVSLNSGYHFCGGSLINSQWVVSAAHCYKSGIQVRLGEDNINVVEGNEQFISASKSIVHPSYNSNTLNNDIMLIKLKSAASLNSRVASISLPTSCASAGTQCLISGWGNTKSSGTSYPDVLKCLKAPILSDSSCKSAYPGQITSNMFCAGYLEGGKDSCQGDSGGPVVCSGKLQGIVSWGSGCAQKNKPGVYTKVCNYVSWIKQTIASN
Description: Inhibitory activity against bovine Trypsin. Summed up: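 Bovine trypsin at 0.25 mg/L final in 0.05 mol/L Tris-HCl pH 8.2 (20 °C) with 20 mM CaCl₂. Inhibitor at seven assay levels of […], preincubated 5 min with enzyme at 37 °C. S-2222 chromogenic substrate at assay levels of 15, 25 and 50 µM. A405 read every 10 s for 110 s. Ki obtained by linear regression.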

Data set [4] addresses Prothrombin (Homo sapiens, UniProt P00734). In words: Inhibitory activity against thrombin.

Each structure is given as a SMILES string.

For orientation: pKa means the negative logarithm of the acid dissociation constant. The term Ki denotes the equilibrium dissociation constant of an inhibitor or competing ligand from its target. A higher Ki goes with weaker binding. Usually IC50 stands for the midpoint of a concentration-inhibition curve. Higher therefore signals weaker potency.

`CCc1cc(OCCc2cccc(O)c2)cc(OS(=O)(=O)c2ccccc2)c1`: in data set [1], the “CE logK'” value is reported as 1.42.

On to `COc1c(Cl)cc(Cl)cc1S(=O)(=O)Oc1cccc(OCCc2ccc(C(=N)N)cc2)c1`, for which the “CE logK'” value in data set [1] is 0.96. Moreover, the pKa in data set [2] is 10.5. In data set [3], this compound had a Ki of 263 nM. In addition, 56.2 nM corresponded to half-maximal inhibition in data set [4] (IC50).

Consider `O=S(=O)(Oc1cccc(OCCc2cccc(O)c2)c1)c1cccc(Cl)c1Cl`, for which the “CE logK'” value in data set [1] is 1.41.

On to `Cc1cccc(S(=O)(=O)Oc2cccc(OCCc3ccc(CN)cc3)c2)c1`, for which the “CE logK'” value in data set [1] is reported as 0.89. The pKa in data set [2] was 9.4. In data set [4], this compound showed an IC50 of 58900 nM.

`COc1c(Cl)cc(Cl)cc1S(=O)(=O)Oc1cc(C)cc(OCCc2cccc(O)c2)c1`: in data set [1], the “CE logK'” value is 1.57.

As for `CCc1cc(OCCc2ccc(CN)cc2)cc(OS(=O)(=O)c2cc(C)ccc2OC)c1`, in data set [1], the “CE logK'” value is recorded as 0.87. Besides, in data set [2], the pKa is 9.3. In data set [3], this compound had a Ki of 6170 nM.

Consider `Cc1cc(OCCc2ccccc2)cc(OS(=O)(=O)c2ccccc2)c1`, for which the “CE logK'” value in data set [1] is 1.51.

For the compound `NCc1ccc(CCOc2cccc(OS(=O)(=O)c3ccccc3)c2)cc1O`, in data set [1], the “CE logK'” value is on record as 0.85. The pKa in data set [2] is 8.3. Moreover, in data set [4], the IC50 is 10700 nM.

On to `CCc1cc(OCCc2cccc(O)c2)cc(OS(=O)(=O)c2cc(C)ccc2OC)c1`, for which the “CE logK'” value in data set [1] is listed as 1.3.

For the compound `CCc1cc(OCCc2ccc(C(=N)N)cc2)cc(OS(=O)(=O)c2ccccc2)c1`, the “CE logK'” value in data set [1] was 0.88. For the same compound, the pKa in data set [2] is 10.9. The same compound gave an IC50 in data set [4] of 25.1 nM.

With `Cc1cc(OCCc2ccc(C(=N)N)c(O)c2)cc(OS(=O)(=O)c2cccc(C)c2)c1`, the “CE logK'” value in data set [1] is on record as 1.16. Further, the pKa in data set [2] was 6.3. This compound also gave a Ki in data set [3] of 32400 nM. This compound also gave an IC50 in data set [4] of 135 nM.

Take `CCc1cc(OCCc2ccc(C(=N)N)c(O)c2)cc(OS(=O)(=O)c2cc(Cl)cc(Cl)c2OC)c1`: in data set [1], the “CE logK'” value is on record as 1.27. The pKa in data set [2] was 6.3.

On to `COc1ccc(C)cc1S(=O)(=O)Oc1cccc(OCCc2ccccc2)c1`, for which the “CE logK'” value in data set [1] is on record as 1.4.

In the case of `CCc1cc(OCCc2ccc(CN)c(O)c2)cc(OS(=O)(=O)c2cccc(Cl)c2Cl)c1`, the “CE logK'” value in data set [1] was 1.08. In addition, the pKa in data set [2] is 8.3. In addition, inhibition in data set [4] was half-maximal at 11200 nM (IC50).

Take `CCc1cc(OCCc2ccccc2)cc(OS(=O)(=O)c2cc(Cl)ccc2Cl)c1`: the “CE logK'” value in data set [1] was 1.85.

Take `Cc1cc(OCCc2ccc(CN)cc2)cc(OS(=O)(=O)c2cccc(Cl)c2Cl)c1`: in data set [1], the “CE logK'” value is 0.97. Besides, the pKa in data set [2] was 9. Half-maximal inhibition in data set [4] (IC50) was put at 1230 nM.

For `Cc1cc(OCCc2ccc(CN)c(O)c2)cc(OS(=O)(=O)c2cc(Cl)ccc2Cl)c1`, the “CE logK'” value in data set [1] is on record as 0.98. In data set [2], the pKa is 8.6. For the same compound, the IC50 in data set [4] is 933 nM.

For the compound `COc1ccc(C)cc1S(=O)(=O)Oc1cccc(OCCc2ccc(C(=N)N)c(O)c2)c1`, the “CE logK'” value in data set [1] is 1.08. In data set [2], the pKa is 6.2. The same compound had a Ki in data set [3] of 28200 nM. Moreover, half-maximal inhibition in data set [4] (IC50) required 575 nM.
